High-throughput results: PubChem BioAssay, Sanford-Burnham Center for Chemical Genomics
Apaf1 activ – human Apaf-1 activation; activity change, negative = activation, % at 20 µM; Apaf-1 apoptosome caspase-3 activation, DEVD-Rh110 fluorescence; stronger effect = lower value; actives 0.31% (n = 330,000);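 active = activity change at or below -40% at 20 µM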
Target sequence (O14727 whole entry, looked up): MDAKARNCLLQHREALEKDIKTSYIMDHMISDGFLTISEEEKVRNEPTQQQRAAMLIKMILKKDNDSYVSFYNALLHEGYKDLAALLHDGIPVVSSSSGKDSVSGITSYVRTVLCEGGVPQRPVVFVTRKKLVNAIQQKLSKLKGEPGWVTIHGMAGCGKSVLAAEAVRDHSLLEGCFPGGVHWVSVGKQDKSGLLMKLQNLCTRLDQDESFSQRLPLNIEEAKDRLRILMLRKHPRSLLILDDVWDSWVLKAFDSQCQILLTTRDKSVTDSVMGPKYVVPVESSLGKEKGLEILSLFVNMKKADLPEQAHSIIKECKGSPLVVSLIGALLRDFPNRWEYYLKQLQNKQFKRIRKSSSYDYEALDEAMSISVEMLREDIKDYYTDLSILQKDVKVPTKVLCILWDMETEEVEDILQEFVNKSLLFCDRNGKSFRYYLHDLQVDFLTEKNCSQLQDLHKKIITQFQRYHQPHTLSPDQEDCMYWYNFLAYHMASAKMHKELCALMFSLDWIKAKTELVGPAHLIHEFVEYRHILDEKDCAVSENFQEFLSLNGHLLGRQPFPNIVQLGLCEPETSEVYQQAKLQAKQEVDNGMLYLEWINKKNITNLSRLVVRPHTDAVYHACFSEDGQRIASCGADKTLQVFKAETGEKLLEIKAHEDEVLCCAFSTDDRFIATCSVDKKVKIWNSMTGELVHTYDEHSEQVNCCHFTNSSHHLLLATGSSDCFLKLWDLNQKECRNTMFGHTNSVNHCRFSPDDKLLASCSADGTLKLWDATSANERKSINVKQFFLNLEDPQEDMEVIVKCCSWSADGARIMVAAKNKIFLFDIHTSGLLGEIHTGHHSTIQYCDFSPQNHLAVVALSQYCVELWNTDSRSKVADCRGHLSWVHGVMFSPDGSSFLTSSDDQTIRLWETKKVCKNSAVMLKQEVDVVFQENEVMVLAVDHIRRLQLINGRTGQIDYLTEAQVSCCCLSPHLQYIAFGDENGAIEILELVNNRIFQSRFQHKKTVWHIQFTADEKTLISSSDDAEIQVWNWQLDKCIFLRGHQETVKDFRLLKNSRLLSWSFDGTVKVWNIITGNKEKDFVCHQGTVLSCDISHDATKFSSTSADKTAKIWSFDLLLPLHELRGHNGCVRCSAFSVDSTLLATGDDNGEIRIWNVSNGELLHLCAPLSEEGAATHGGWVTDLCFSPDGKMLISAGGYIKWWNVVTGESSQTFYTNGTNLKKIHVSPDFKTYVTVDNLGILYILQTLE
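Material: biochemical Apaf-1 apoptosome reconstitution; Medium: 20 mM HEPES buffer, pH 7.5, containing CHAPS and BSA; Reagent: dATP, cytochrome c, and (Z-DEVD)2-Rh110 caspase-3 substrate; Times: 30 min preincubation, 50 min reaction, room temperature; Signal: Rh110 fluorescence, excitation 480 nm, emission 540 nm; Measure: Caspase-3 activity via Apaf-1.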
Rh110 act interf – Rh110 signal interference in Apaf-1 activator counter-screen; shares compounds with Apaf1 activ; Rh110 fluorescence interference, quenched caspase reaction, Ex480/Em540; fluorescence interference (activity change), % at 20 µM, hits read low; 980 tested, under 10 active;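 active = mean activity change at or below -40% when tested at 20 µM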
Apaf-1 act conf – confirmation of human Apaf-1 activators | shares compounds with Apaf1 activ | reconstituted apoptosome caspase-3 activity, DEVD-Rh110 fluorescence; stronger effect = lower value | activity change, negative = activation, % at 20 µM | actives 5% (n = 980);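 active = mean activity change at or below -40%, meaning activation of 40% or more, at 20 µM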
* marks the source's active call; other numbers are inactive results; . = no result given. Only a sample is shown.

SMILES	Apaf1 activ	Rh110 act interf	Apaf-1 act conf
CC(C)(C(=O)O)c1ccc([C@H](O)CCCN2CCC(C(O)(c3ccccc3)c3ccccc3)CC2)cc1	-114*	13	12
CN(C)C(=O)c1ccc(NC(=O)c2sccc2-c2ccccc2)cc1	45	.	.
CCOC(=O)C1CCCN(c2cc(NCCCO)c([N+](=O)[O-])c3nonc23)C1 (stereo unspecified)	40	.	.
CCOc1cc(CNc2ccc(N3CCCCC3)cc2)cc(Br)c1OCC(=O)NC(C)(C)C	44	.	.
Cc1cc(F)c(F)c(C(=O)N2CCCCC2C)c1Cl (stereo unspecified)	-116*	4	18
CCCC(CCC)C(=O)O	-6	.	.
Cc1cc(NC(=O)CCCn2nc([N+](=O)[O-])c(Br)c2C)no1	40	.	.
Cc1ccc(S(=O)(=O)N(C)c2ccccc2C(=O)NC2CCCC2)cc1	-59*	4	14
Cc1ccc(SCc2cc(-c3ccc(Cl)cc3)no2)cc1	78	.	.
COc1ccc(OC)c(NC(=S)N2CCN(C/C=C/c3ccccc3)CC2)c1	-300*	9	13
COc1ccccc1-c1nc2n(n1)C(c1cccs1)C(C(=O)Nc1cccnc1)=C(C)N2 (stereo unspecified)	-244*	-5	13
COc1cccc2sc3cc(C#CC4(O)CCCCC4)ccc3c(=O)c12	40	.	.
Cc1c(C(=O)N(CCc2ccccc2)Cc2ccccc2)cccc1[N+](=O)[O-]	41	.	.
C[C@@H](CN1CCC[C@H]1CN1C(N)=NC[C@@H]1Cc1ccccc1)N1C[C@@H](Cc2ccccc2)N(CCc2ccc(Cl)c(Cl)c2)C1=N	74	.	.
CC(C)(C)C(=O)[C@@H]1[C@@H]2C(=O)N(c3ccc4c(c3)OCCO4)C(=O)[C@@H]2C2c3ccccc3C=CN21 (stereo partly specified)	62	.	.
COc1ccc(/C=N/Nc2cc(N3CCCC3)nc(N3CCCC3)n2)cc1	93	.	.
COc1ccc(N2CCN(C(=O)c3ccc(COc4ccc5c(C)cc(=O)oc5c4)cc3)CC2)cc1	58	.	.
CC(C)C[C@H](NC(=O)c1nc[nH]c1C(=O)N[C@@H](CCCCN)C(=O)OC(C)(C)C)C(=O)OC(C)(C)C	43	.	.
CCC(C)[C@H]1CN=C(N)N1CCc1cc(C(F)(F)F)cc(C(F)(F)F)c1 (stereo partly specified)	57	.	.
CC(C)CC(=O)NC(NC(=S)Nc1sc2c(c1C#N)CCCC2)C(Cl)(Cl)Cl (stereo unspecified)	-215*	5	34
COc1ccc(CN2C(=O)c3cccnc3C2=O)cc1S(=O)(=O)N1CCOc2ccccc21	-52*	14	20
COC1=C(Nc2ccccc2)C(=O)c2ccccc2C1=O	61	.	.
CCN(CC)c1ccc(/C=N/N=C(N)N)c(O)c1	-156*	-3	9
Cc1cc(C)c2nc(N(CCN(C)C)C(=O)c3ccc(S(=O)(=O)N(C)CC4CCCO4)cc3)sc2c1 (stereo unspecified)	49	.	.
CN(CC(=O)Nc1ccc(Cl)c(C(F)(F)F)c1)C(=O)CC1Sc2ccccc2NC1=O (stereo unspecified)	51	.	.
SMILES	Apaf1 activ	Rh110 act interf	Apaf-1 act conf
Cc1ccc2c(CN3CCCCC3C)cc(=O)oc2c1C (stereo unspecified)	-50*	4	9
c1csc(Cc2nn3c(-c4ccncc4)nnc3s2)c1	78	.	.
COc1ccc(OCCNc2c([N+](=O)[O-])c(=O)oc3ccccc23)cc1	73	.	.
O=C(C1CC(=O)N(c2ccc3c(c2)OCCO3)C1)N1CCCC(C(F)(F)F)C1 (stereo unspecified)	-45*	5	2
CC(C)[C@@H]1CN=C(N)N1C[C@@H]1CCCN1C[C@H](C)N1C[C@@H](Cc2ccccc2)N(CCc2ccc(Cl)c(Cl)c2)C1=N	54	.	.
CCCCCCOC(=O)C[N+](C)(C)CCOC1CC2CCC1(C)C2(C)C (stereo unspecified)	52	.	.
COc1ccccc1C(CNC(=O)CNC(=O)c1ccccc1Cl)N1CCCC1 (stereo unspecified)	61	.	.
O=C(c1cccc(S(=O)(=O)NCc2ccccc2)c1)N1CCN(c2cccc(C(F)(F)F)c2)CC1	44	.	.
O=C1c2ccccc2-c2onc3ccc(NCc4ccco4)c1c23	69	.	.
Cc1cccc(NC(=O)c2ccccc2OCC(=O)N2CCOCC2)c1C	-546*	20	14
S=C(NCc1ccc2c(c1)OCO2)Nc1ccc2nsnc2c1	62	.	.
CCOC(CNc1ncnc2c1cnn2C)OCC	-143*	0	6
CC(C)(C)C(=O)[C@@H]1[C@@H]2C(=O)N(C3CCCCC3)C(=O)[C@@H]2[C@H]2c3ccccc3C=CN12	64	.	.
CC(C)CC(=O)N[C@H](C(=O)N[C@H](C(=O)N[C@@H](CC(C)C)[C@@H](O)CC(=O)N[C@@H](C)C(=O)N[C@@H](CC(C)C)[C@@H](O)CC(=O)O)C(C)C)C(C)C	-239*	-234*	11
CN(C)c1ccc(N/C=C/C(=O)C(C)(C)C)cc1	53	.	.
CC(=O)c1ccc(OCCCC(=O)N2CCN(S(=O)(=O)c3ccc(C)cc3C)CC2)cc1	40	.	.
CC(Oc1ccc2c(-c3ccccc3)cc(=O)oc2c1)C(=O)NCC1CCC(C(=O)O)CC1 (stereo unspecified)	-1	.	.
COc1ccc(N/C=C2\CCc3ccccc3C2=O)cc1	79	.	.
CCOCCCNC1=C(Cl)C(=O)c2ccccc2C1=O	48	.	.
CC(=O)Nc1ccc(NC(=O)C2CCCN2C(=O)Nc2ccc(F)cc2)cc1 (stereo unspecified)	-208*	4	15
CC(C)NC[C@@H](O)c1ccc(O)c(O)c1	43	.	.
Cc1cc(C(=O)NC(=S)Nc2cccc(C(=O)O)c2C)ccc1[N+](=O)[O-]	-54*	0	11
COc1cccc(-c2sc3ccc(OC)cc3c2-c2ccc(OCCN(C)C)cc2)c1	75	.	.
O=C(NCC(c1ccco1)N1CCN(c2ccc(F)cc2)CC1)c1ccc2c(c1)OCO2 (stereo unspecified)	-155*	-2	16
CCC[C@@H](CN1CCC[C@H]1CN1C(N)=NC[C@@H]1Cc1ccccc1)N1C[C@@H](Cc2ccccc2)N(CCc2ccc(Cl)c(Cl)c2)C1=N	78	.	.
SMILES	Apaf1 activ	Rh110 act interf	Apaf-1 act conf
CC(=O)Oc1ccc2c(c1)Oc1cc(OC(C)=O)ccc1C21OC(=O)c2ccccc21	-259*	-154*	-73*
c1ccc(CC2CCN(c3nc4ccccc4n4nnnc34)CC2)cc1	58	.	.
O=S(=O)(c1ccc(Br)cc1)N1CCN(c2ccc3nnc(-c4ccccc4)n3n2)CC1	41	.	.
CC(C)CNC(=O)c1c(F)c(F)c(F)c(F)c1F	-54*	8	6
CCOc1ccc(NC(=O)CC2C(=O)N(c3ccccc3)C(=S)N2Cc2ccccn2)cc1 (stereo unspecified)	-44*	8	10
COc1ccccc1Oc1c(C)oc2c(CN3CCN(C)CC3)c(O)ccc2c1=O	-595*	.	.
COc1ccc(C(CNC(=O)c2cccc(S(=O)(=O)N(C)c3ccccc3)c2)N2CCCC2)cc1 (stereo unspecified)	43	.	.
COc1cc(NC(=O)CN2C(=O)NC3(CCOc4ccccc43)C2=O)cc(OC)c1 (stereo unspecified)	59	.	.
Cc1[nH]n(-c2ccccc2)c(=O)c1/C=N/NC(=O)c1ccc(O)cc1O	73	.	.
C=CCn1c(NC(=O)c2ccc(Br)o2)c(S(=O)(=O)c2ccccc2)c2nc3ccccc3nc21	63	.	.
COc1cc(NCCCCCCCN)c2ncccc2c1	95	.	.
CC1=NN(c2ccc(C)cc2)C(=O)/C1=C\c1ccc(Br)s1	89	.	.
COc1cc2c(cc1NC(=O)C(C)N1CCN(S(=O)(=O)c3ccc(C)c(C)c3)CC1)oc1ccccc12 (stereo unspecified)	-578*	14	13
CCCc1cc(=O)oc2c3c(c4c(c12)OC(C)(C)C=C4)OC(C)C(C)C3O (stereo unspecified)	53	.	.
